In ChEMBL document CHEMBL1129790 (J Med Chem, 1996):

Tests used:
[1] = target: Glutamate NMDA receptor; assay: Affinity value against N-methyl-D-aspartate (NMDA) receptor using [3H]-CGS- 19755 in glutamate radioligand binding assay.; format: protein-complex assay
In short: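 Displacement of the ionotropic radioligands ([3H]CGS19755 for NMDA, [3H]AMPA for AMPA, [3H]kainate for kainate sites) in rat forebrain membranes in vitro.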

[2] = In vitro ability to displace [3H]glutamate binding to metabotropic glutamate receptors in rat forebrain membranes; format: cell membranes, Membrane
In short: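 Radioligand displacement of ACPD-sensitive [3H]glutamate binding to metabotropic glutamate receptors in rat forebrain membranes in vitro. IC50 is reported as mean ± error.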

[3] = target: Glutamate receptor ionotropic, kainate; assay: Affinity value against Ionotropic glutamate receptor kainate using [3H]-kainic acid in selective radioligand binding assay.; format: protein-complex assay
In short: (§1)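 Displacement of the ionotropic radioligands ([3H]CGS19755 for NMDA, [3H]AMPA for AMPA, [3H]kainate for kainate sites) in rat forebrain membranes in vitro. Compounds were tested up to 100 μM, with IC50 as the read-out.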

[4] = target: Glutamate receptor ionotropic, AMPA (Rattus norvegicus, UniProt P19490+P19491+P19492+P19493); assay: Affinity against Ionotropic glutamate receptor AMPA using [3H]AMPA in selective radioligand binding assay; format: protein-complex assay; in short: as §1
[5] = species on record: Rattus norvegicus; assay: Augmentation of AMPA-induced excitation after Microelectrophoretic application to intact rat spinal neuron; format: functional
In short: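 Female Wistar rats (200–230 g) under pentobarbitone Na (60 mg/kg ip initially, supplemented ip as needed) with lumbar laminectomy. A seven-barrel glass microelectrode in spinal gray matter recorded single-neuron firing during timed intermittent AMPA ejection (barrel 10 mM in 200 mM NaCl, pH 7.4). Agonists (barrel 25 mM in 175 mM NaCl, pH 7.4) were ejected in varied order across cells. Response reported as % increase over control, mean ± SEM.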

[6] = species on record: Rattus norvegicus; assay: Stimulation of [3H]IP (tritiated inositol monophosphate) formation in cross-chopped slices of the neonata rat cerebral cortex.; format: functional
[7] = species on record: Rattus norvegicus; assay: Inhibition of forskolin-stim cAMP formation in cross-chopped slices of the adult rat cerebral cortex.; format: functional
[8] = test system: Mus musculus; assay: Dose dependent blocking of limbic seizures induced by compound 1 by systemically administrating intraperitoneally

SMILES	IC50 [1]	IC50 [2]	IC50 [3]	IC50 [4]	Increase [5]	EC50 [6]	EC50 [7]	EC50 [8]
N[C@]1(C(=O)O)CN[C@H](C(=O)O)C1	> 100 µM	> 100 µM	> 100 µM	> 100 µM				
N[C@]1(C(=O)O)CN[C@@H](C(=O)O)C1		> 100 µM	> 100 µM	> 100 µM				
N[C@@]1(C(=O)O)CC[C@@H](C(=O)O)C1	> 100 µM	10.3 µM	> 100 µM	> 100 µM	95%	27.7 µM	8.17 µM	
N[C@@]1(C(=O)O)CN[C@@H](C(=O)O)C1	> 100 µM	6.49 µM	> 100 µM	> 100 µM	52%		14.5 µM	271 mg/kg
N[C@@]1(C(=O)O)CN[C@H](C(=O)O)C1	23.7 µM	> 100 µM	> 100 µM	> 100 µM				
